{"source": "paper PMC9199876", "about": "(Clinical and Translational Science, 2022)", "key": {"[1]": {"assay": "Safety and tolerability assessment", "assay_type": "in vivo, humans (healthy adults)", "procedure,_shortened": "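Twelve healthy adults received a single oral 25 mg dose with and without i.v. rifampin 600 mg in crossover. TEAEs were monitored throughout. Vital signs and triplicate 12-lead ECGs were taken at screening (day −28 to −2), predose, and 1, 2, 4, 8 and 48 h post dose in each period. Serum chemistry, hematology and urinalysis were also run. Follow-up included a full physical exam, vital signs and ECG.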"}, "[2]": {"tested_on": "CYP2C9", "conditions": "in vitro, clinically relevant dose (0.06 μM); cited from earlier work"}, "[3]": {"tested_on": "CYP isoforms", "conditions": "in vitro, clinically relevant dose (0.06 μM); cited from earlier work"}, "[4]": {"tested_on": "OATP1B1/1B3", "conditions": "at a clinically relevant dose; cited from earlier work"}, "[5]": {"tested_on": "MATE2-K", "conditions": "at a clinically relevant dose; cited from earlier work"}, "[6]": {"tested_on": "CYP3A", "conditions": "in vitro, clinically relevant dose (0.06 μM); cited from earlier work"}, "[7]": {"tested_on": "CYP2C19", "conditions": "in vitro, clinically relevant dose (0.06 μM); cited from earlier work"}, "[8]": {"tested_on": "bile salt export pump", "conditions": "at a clinically relevant dose; cited from earlier work"}, "[9]": {"tested_on": "CYP2B6", "conditions": "in vitro, clinically relevant dose (0.06 μM); cited from earlier work"}, "[10]": {"tested_on": "MATE2-K", "conditions": "in vitro; cited from earlier work"}, "[11]": {"tested_on": "OCT2", "conditions": "in vitro; cited from earlier work"}, "[12]": {"tested_on": "OAT1", "conditions": "at a clinically relevant dose; cited from earlier work"}, "[13]": {"tested_on": "BCRP", "conditions": "at a clinically relevant dose; cited from earlier work"}, "[14]": {"tested_on": "OCT2", "conditions": "at a clinically relevant dose; cited from earlier work"}, "[15]": {"assay": "Phase I two-way crossover study: plasma pharmacokinetics of trazpiroben and M23", "assay_type": "in vivo, humans (healthy adults)", "conditions": "for AUC∞, geometric mean (mean CV%) / C max, geometric mean (geometric CV%) / T max, median (min, max) / t 1/2z, mean (SD): plasma trazpiroben; for AUC∞, geometric mean (mean CV%): n = 12", "procedure,_shortened": "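Open-label crossover in healthy adults fasted ≥10 h: a single oral 25 mg capsule, alone or right after a 30-min i.v. infusion of 600 mg rifampin, with ≥7-day washout. Parent and metabolite were measured by LC-MS/MS (range 0.1–50.0 ng/ml; BLOQ set to zero). Noncompartmental analysis used actual sampling times.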"}, "[16]": {"tested_on": "CYP1A2", "conditions": "in vitro, clinically relevant dose (0.06 μM); cited from earlier work"}, "[17]": {"tested_on": "MATE1", "conditions": "at a clinically relevant dose; cited from earlier work"}, "[18]": {"conditions": "cited from earlier work"}, "[19]": {"tested_on": "cytosolic NADPH-dependent reductases", "conditions": "in vitro; cited from earlier work"}, "[20]": {"tested_on": "breast cancer resistance protein (BCRP)", "conditions": "in vitro; cited from earlier work"}, "[21]": {"conditions": "preclinical; cited from earlier work"}, "[22]": {"conditions": "oral administration, rats; cited from earlier work"}, "[23]": {"tested_on": "CYP3A4", "conditions": "phase I DDI studies; cited from earlier work"}, "[24]": {"conditions": "healthy Japanese individuals; cited from earlier work"}, "[25]": {"conditions": "phase II, 51 patients with idiopathic or diabetic gastroparesis; cited from earlier work"}, "[26]": {"conditions": "trazpiroben 25 mg alone, n = 12"}, "[27]": {"conditions": "trazpiroben 25 mg + rifampin 600 mg i.v."}}, "note": "Where “and” joins values, the source holds several entries; their conditions need not be identical. Identical values can stand only once. Like-named read-outs stand apart in the source and are kept apart here.", "data": [{"smiles": "O=C(O)c1cccc(CN2CN(C3CCCCC3)C3(CCN(CCCC(=O)c4ccccc4)CC3)C2=O)c1", "note": "[trazpiroben, Trazpiroben]", "values": [{"measurement": "TEAE: Sensory disturbance", "setting": "[1]; [26]", "value": "1 (8) n (%)"}, {"measurement": "TEAE: Sinus congestion", "setting": "[1]; [26]", "value": "1 (8) n (%)"}, {"measurement": "TEAE: Skin and subcutaneous tissue disorders", "setting": "[1]; [26]", "value": "1 (8) n (%)"}, {"measurement": "TEAE: Sneezing", "setting": "[1]; [26]", "value": "1 (8) n (%)"}, {"measurement": "participants reporting contact dermatitis", "setting": "[1]; trazpiroben alone", "value": 8, "unit": "%"}, {"measurement": "participants reporting headache", "setting": "[1]; trazpiroben alone", "value": 17, "unit": "%"}, {"measurement": "participants reporting sensory disturbance", "setting": "[1]; trazpiroben alone", "value": 8, "unit": "%"}, {"measurement": "participants reporting sinus congestion", "setting": "[1]; trazpiroben alone", "value": 8, "unit": "%"}, {"measurement": "participants reporting upper abdominal pain", "setting": "[1]; trazpiroben alone", "value": 8, "unit": "%"}, {"measurement": "severity of TEAEs", "setting": "[1]; whole study", "value": "mild"}, {"measurement": "number of TEAEs recorded", "setting": "[1]; whole study, 12 participants", "value": 10}, {"measurement": "deaths, serious AEs, discontinuations due to an AE", "setting": "[1]; whole study, trazpiroben alone and with rifampin", "value": "no deaths, serious AEs, or discontinuations due to an AE"}, {"measurement": "inhibition of CYP2C9", "setting": "[2]", "value": "does not inhibit"}, {"measurement": "induction of CYP isoforms", "setting": "[3]", "value": "does not induce"}, {"measurement": "inhibitor of OATP1B1/1B3", "setting": "[4]", "value": "not an inhibitor"}, {"measurement": "inhibitor of MATE2-K", "setting": "[5]", "value": "not an inhibitor"}, {"measurement": "inhibition of CYP3A", "setting": "[6]", "value": "does not inhibit"}, {"measurement": "inhibition of CYP2C19", "setting": "[7]", "value": "does not inhibit"}, {"measurement": "inhibitor of bile salt export pump", "setting": "[8]", "value": "not an inhibitor"}, {"measurement": "inhibition of CYP2B6", "setting": "[9]", "value": "does not inhibit"}, {"measurement": "substrate of MATE2-K", "setting": "[10]", "value": "not a substrate"}, {"measurement": "substrate of OCT2", "setting": "[11]", "value": "not a substrate"}, {"measurement": "inhibitor of OAT1", "setting": "[12]", "value": "not an inhibitor"}, {"measurement": "inhibitor of BCRP", "setting": "[13]", "value": "not an inhibitor"}, {"measurement": "inhibitor of OCT2", "setting": "[14]", "value": "not an inhibitor"}, {"measurement": "participants with detectable levels of plasma trazpiroben", "setting": "[15]; 0.5 h, co-administered with rifampin", "value": "all participants"}, {"measurement": "participants with detectable levels of plasma trazpiroben", "setting": "[15]; 0.5 h after trazpiroben alone", "value": 92, "unit": "%"}, {"measurement": "participants with detectable levels of plasma trazpiroben", "setting": "[15]; 12 h after trazpiroben alone", "value": 92, "unit": "%"}, {"measurement": "participants with detectable levels of plasma trazpiroben", "setting": "[15]; 16 h after trazpiroben alone", "value": 42, "unit": "%"}, {"measurement": "participants with detectable levels of plasma trazpiroben", "setting": "[15]; 16 h post dose, trazpiroben + rifampin", "value": 83, "unit": "%"}, {"measurement": "AUC∞, geometric mean (mean CV%)", "setting": "[15]; single oral trazpiroben 25 mg alone", "value": "32.7 ng*h/ml and 32.68 (23.9) ng*h/ml"}, {"measurement": "C max, geometric mean (geometric CV%)", "setting": "[15]; [27]", "value": "89.62 (68.6) ng/ml"}, {"measurement": "T max, median (min, max)", "setting": "[15]; [27]", "value": "1.002 (0.49, 2.00) h"}, {"measurement": "t 1/2z, mean (SD)", "setting": "[15]; [27]", "value": "2.028 ± 0.3449", "unit": "h"}, {"measurement": "C max, geometric mean (geometric CV%)", "setting": "[15]; trazpiroben 25 mg alone", "value": "14.37 (38.7) ng/ml"}, {"measurement": "T max, median (min, max)", "setting": "[15]; trazpiroben 25 mg alone", "value": "1.037 (0.50, 2.00) h"}, {"measurement": "t 1/2z, mean (SD)", "setting": "[15]; trazpiroben 25 mg alone", "value": "4.229 ± 3.7897", "unit": "h"}, {"measurement": "AUC∞, geometric mean (mean CV%)", "setting": "[15]; trazpiroben 25 mg oral + rifampin 600 mg i.v.", "value": "168.5 (49.9) ng*h/ml"}, {"measurement": "CL/F, geometric mean (geometric CV%)", "setting": "[15]; [27]", "value": "148.4 (49.9) L/h"}, {"measurement": "V z/F, geometric mean (geometric CV%)", "setting": "[15]; [27]", "value": "428.1 (49.9) L"}, {"measurement": "CL/F, geometric mean (geometric CV%)", "setting": "[15]; trazpiroben 25 mg alone", "value": "765.1 (23.9) L/h"}, {"measurement": "V z/F, geometric mean (geometric CV%)", "setting": "[15]; trazpiroben 25 mg alone", "value": "3469 (70.7) L"}, {"measurement": "inhibition of CYP1A2", "setting": "[16]", "value": "does not inhibit"}, {"measurement": "inhibitor of MATE1", "setting": "[17]", "value": "not an inhibitor"}, {"measurement": "accumulation index", "setting": "[18]; 50 mg twice daily for 5 days", "value": 1.9}, {"measurement": "accumulation index", "setting": "[18]; 100 mg twice daily for 5 days", "value": 1.4}, {"measurement": "time to maximum concentration [T max]", "setting": "[18]; AT-01C study, healthy men and women", "value": "~ 1.1 h"}, {"measurement": "mean half-life", "setting": "[18]; AT-01C study", "value": 4, "unit": "h"}, {"measurement": "mean apparent oral clearance", "setting": "[18]; across single-dose groups of 25–300 mg", "value": "600 to 800", "unit": "L/h"}, {"measurement": "share of metabolism via non-CYP cytosolic NADPH-dependent reductases (to M23)", "setting": "[19]", "value": 56.7, "unit": "%"}, {"measurement": "substrate of BCRP", "setting": "[20]", "value": "not a substrate"}, {"measurement": "accumulation after repeated doses", "setting": "[21]", "value": "minor accumulation"}, {"measurement": "increase of plasma concentrations with dose", "setting": "[21]", "value": "dose‐proportional manner"}, {"measurement": "absolute bioavailability", "setting": "[22]", "value": "~ 20%"}, {"measurement": "sensitivity to CYP3A4 inhibition", "setting": "[23]", "value": "relatively insensitive"}, {"measurement": "tolerability", "setting": "[24]", "value": "well‐tolerated"}, {"measurement": "safety signals", "setting": "[25]", "value": "did not identify any safety signals"}]}]}
